Measured values of several laboratories.
Compare with care: the assays were run in different laboratories.
Target: Kappa-type opioid receptor (OPRK1, Homo sapiens, UniProt P41145)
Read-out: ligand displacement
Concentration: 10 µM

Structure (SMILES) | method | notes | inhibition [%]
Clc1ccc2c(C3CCN(CCc4c[nH]c5ccccc45)CC3)c[nH]c2c1 | radioligand | – | 79
c1ccc(C(NCCNC(c2ccccc2)c2ccccc2)c2ccccc2)cc1 | – | – | 88
C[C@@H]1N=C(c2ccccc2F)c2cc(Br)ccc2-n2cnc(C(=O)O)c21 | radioligand | – | 62.8
C[C@@H]1C[C@H]2O[C@@H]2/C=C\C=C\C(=O)Cc2c(Cl)c(O)cc(O)c2C(=O)O1 | radioligand | cell membranes | -56
c1ccc(C2CCN(c3cnc4c(N5CCOCC5)nccn34)CC2)cc1 | – | – | 6.44
C[C@H](C(=O)N[C@H]1COc2ccccc2[C@@H]1S(C)(=O)=O)c1ccc(F)cc1 | – | – | 1
COc1ccc(C(=O)NCc2cc(C(C)C)no2)cc1OC1CCN(C)CC1 | radioligand | – | 22
CC(C)N1CCC[C@H]1CNC(=O)c1cn(C2CCCC2)c(=O)c2c1c1ccccc1n2C | radioligand | – | 5
CCc1ccccc1C(=O)Nc1n[nH]c2c(C)c(F)c(C3C(C#N)=C(C)N(C)C(C)=C3C#N)cc12 | – | – | 16.1
COCc1c(-c2cc3cc(C)cc(OC)c3s2)c2c(N)ncnn2c1CN1CCNC(=O)C1 | radioligand | – | 17
